Screening results from PubChem BioAssay.
Only some compounds are listed: those with a hit (about 3% of all), similar ones and a draw of the others.
ROMK mod – ROMK potassium channel modulators, primary screen, cell-based, thallium flux, MLSMR library; Tet-inducible ROMK, thallium flux fluorescence; actives lie on both sides; B-score at 10 µM; hit rate 2% among 130,000;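 active = signal ratio slope over the read window, or its plate-corrected B-score, at least 3 SD from the plate mean, either direction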;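 also: B-score of the F/F0 ratio slope over 7 to 12 s after thallium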
PKD1 inh – inhibitors of human PKD1 kinase, biochemical, fluorescence polarization. hit rate 0.056% among 200,000. inhibition, % (concentration not given with the values). Serine/threonine-protein kinase D1 (Homo sapiens), Q15139. PKD1 kinase fluorescence polarization assay; in the data active = inhibition above about 50%
KCC2 mod – KCC2 cotransporter modulators, thallium flux, primary screen, cell-based, HEK293 KCC2, FluoZin-2 fluorescence, MLSMR; Solute carrier family 12 member 5 (Homo sapiens), Q9H2X9; KCC2 cells, thallium flux FluoZin-2 fluorescence; B-score of Tl+ flux slope (higher = more flux/activation; lower = inhibition) at 10 µM; hit rate 2.2% among 190,000;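 active = thallium flux slope and its plate-corrected score both differing from the plate sample mean at a set confidence after two filtering rounds, in either direction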;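 also: slope of fluorescence scaled to starting intensity during 10 to 20 s after thallium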
Target sequence (Q9H2X9 whole entry, looked up): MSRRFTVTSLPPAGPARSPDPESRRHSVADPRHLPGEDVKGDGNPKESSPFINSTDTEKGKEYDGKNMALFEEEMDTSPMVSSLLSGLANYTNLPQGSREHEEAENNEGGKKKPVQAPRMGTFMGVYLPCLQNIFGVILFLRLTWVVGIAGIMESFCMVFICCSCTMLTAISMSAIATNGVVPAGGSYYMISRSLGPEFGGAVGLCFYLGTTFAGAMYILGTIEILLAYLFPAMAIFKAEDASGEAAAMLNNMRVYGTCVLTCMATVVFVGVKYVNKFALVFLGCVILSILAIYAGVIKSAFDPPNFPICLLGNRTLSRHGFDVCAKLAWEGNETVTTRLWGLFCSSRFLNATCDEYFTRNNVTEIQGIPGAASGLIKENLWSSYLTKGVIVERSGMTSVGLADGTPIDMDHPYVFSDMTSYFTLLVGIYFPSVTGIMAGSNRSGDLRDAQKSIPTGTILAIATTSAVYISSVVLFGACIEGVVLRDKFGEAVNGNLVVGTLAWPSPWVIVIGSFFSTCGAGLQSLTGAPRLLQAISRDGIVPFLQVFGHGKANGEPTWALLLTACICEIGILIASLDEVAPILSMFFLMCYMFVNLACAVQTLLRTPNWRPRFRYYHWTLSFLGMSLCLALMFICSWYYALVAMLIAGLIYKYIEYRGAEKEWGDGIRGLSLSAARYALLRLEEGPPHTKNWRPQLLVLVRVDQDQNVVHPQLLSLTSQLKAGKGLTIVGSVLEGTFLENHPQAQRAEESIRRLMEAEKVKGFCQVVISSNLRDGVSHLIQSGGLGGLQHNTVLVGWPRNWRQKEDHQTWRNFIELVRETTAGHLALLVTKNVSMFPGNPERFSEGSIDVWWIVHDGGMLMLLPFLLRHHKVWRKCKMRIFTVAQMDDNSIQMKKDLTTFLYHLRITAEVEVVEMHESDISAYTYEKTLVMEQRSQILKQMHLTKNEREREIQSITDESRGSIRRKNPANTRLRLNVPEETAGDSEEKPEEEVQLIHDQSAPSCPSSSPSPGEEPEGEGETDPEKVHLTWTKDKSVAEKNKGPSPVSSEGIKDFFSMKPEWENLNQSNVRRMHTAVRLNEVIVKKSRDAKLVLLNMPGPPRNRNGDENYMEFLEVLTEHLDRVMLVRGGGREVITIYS
Rad51 HR inh – human RAD51 strand exchange inhibitors, primary screen, biochemical, fluorescence. hRad51 DNA strand exchange, fluorescence dequenching. inhibition, % at 10 µM. hit rate 0.085% among 200,000. AID 1385, 2008;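 active = inhibition above 40% at the single screening dose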
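System: human Rad51 nucleoprotein filaments preassembled on unlabelled ssDNA. Reagent: labelled 47-mer dsDNA for strand exchange. Schedule: 30-min compound preincubation and 15-min exchange, both room temperature. Measured by: FRET fluorescence dequenching, excitation 485 nm, emission 520 nm. Read-out: Fluorescence-based percent inhibition, control- and blank-normalised. Benchmarks: plate controls and plate blanks.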
KCC2 sec1 – KCC2 modulators in sodium-free buffer, confirmation, cell-based, HEK293 KCC2, thallium flux, secondary assay; shares compounds with KCC2 mod; FluoZin2 fluorescence; hits give high values; normalised thallium flux (F/F0 slope) at 10 µM; hit rate 15% among 3,700; AID 1713, 2009;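 active = thallium flux slope above the same plate's solvent-only control mean plus 3 SD; inconclusive = the two replicate wells disagree; inactive = no significant difference from solvent-only control wells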
KCC2 bumet counter – thallium flux persisting under bumetanide in KCC2 cells, confirmation, counter-screen for KCC2 modulator project, cell-based, HEK293 KCC2, FluoZin2, secondary assay 3; normalized thallium flux at 10 µM; hit rate 49% among 3,700; HEK293-KCC2 + bumetanide/ouabain; hits give high values; shares compounds with KCC2 mod;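 active = thallium entry rate above the same plate's blocked-transporter control wells by more than 3 SD; inconclusive = the two repeat wells disagree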;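 also: raw slope of fluorescence over initial fluorescence between 10 and 20 s after thallium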
KCC2 sec2 – KCC2 modulators without ouabain present, confirmation, cell-based, HEK293 KCC2, thallium flux, FluoZin2, secondary assay 2. AID 1715, 2009. shares compounds with KCC2 mod. thallium flux FluoZin2 fluorescence; actives lie on both sides; F/F0 rise rate, 10–20 s post-thallium. normalized thallium flux at 10 µM. hit rate 23% among 3,700;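 active = thallium flux slope more than 3 SD above or below the plate's solvent-only control mean, mostly below; inconclusive = the two repeat wells disagreed; inactive = no significant shift from solvent-only controls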
HEK counter1 – thallium flux modulation in parental HEK cells, confirmation, counter-screen for KCC2 modulator project, cell-based, counterscreen 1; shares compounds with KCC2 mod; thallium flux rate (normalised fluorescence) at 10 µM; hit rate 46% among 3,700; HEK293 parental cells, thallium flux FluoZin2, ouabain; baseline-ratio fluorescence slope, 10–20 s after thallium;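 active = thallium flux rate significantly above the same plate's solvent-only control wells, beyond their mean plus 3 SD; inconclusive = the two replicate wells gave conflicting results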
KCC2 retest ouab – KCC2 inhibitors and activators, ouabain retest, confirmation, HEK-KCC2 cells; shares compounds with KCC2 mod; HEK293-KCC2, thallium flux FluoZin2 fluorescence; bidirectional: low = inhibitor, high = activator; raw Tl+ flux slope (below DMSO = inhibition, above = activation) at 10 µM; hit rate 48% among 3,700;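 active = thallium flux slope beyond 3 SD from same-plate DMSO control mean in most replicates, usually higher, sometimes lower; inconclusive = repeat tests gave conflicting results; inactive = no significant difference from controls in most replicates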;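 also: slope of initial-normalized fluorescence between seconds 10 and 20 after thallium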
HEK counter2 – native HEK Tl+ uptake effects, second counter-screen – HEK cells, counterscreen 2, counter-screen for KCC2 modulator project, confirmation; shares compounds with KCC2 mod; HEK293 parental, thallium flux FluoZin-2 fluorescence slope; thallium flux slope at 10 µM; hit rate 33% among 3,700;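 active = thallium flux slope above the same plate's solvent-control mean plus 3 SD in both duplicate wells; inconclusive = duplicate wells that disagreed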;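 also: run without ouabain in cells lacking the KCC2 cotransporter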
Large screens that a line does not name were inactive (follow-up assays come after a bar, where shown).

Cc1ccnc(N2CCC(C(=O)Nc3ccc4c(c3)OCCO4)CC2)n1	none
O=C(Nc1ccc(OC(F)(F)F)cc1)c1[nH]ncc1[N+](=O)[O-]	KCC2 mod 13 | KCC2 sec1 inactive | KCC2 bumet counter 0.0204 | KCC2 sec2 inactive | HEK counter1 0.0221 | KCC2 retest ouab inconclusive | HEK counter2 0.0157
O=C(Nc1ccc(CN2CCCCC2)cc1)Nc1ccc(Br)cc1Cl	none (no result: KCC2 mod)
COCCCNS(=O)(=O)c1ccc2[nH]c(=O)[nH]c2c1	none (no result: ROMK mod, PKD1 inh, Rad51 HR inh)
S=c1[nH]nc(C2CCCCC2)n1/N=C/C=C/c1ccccc1	KCC2 mod 7.7 (no result: Rad51 HR inh) | KCC2 sec1 inactive | KCC2 bumet counter 0.037 | KCC2 sec2 0.046 | HEK counter1 0.034 | KCC2 retest ouab 0.032 | HEK counter2 0.031
O=C(NNC(=S)NC(=O)C12CC3CC(CC(C3)C1)C2)c1ccncc1	none (no result: ROMK mod, KCC2 mod, Rad51 HR inh) | KCC2 sec1 0.0166 | KCC2 bumet counter 0.0378 | KCC2 sec2 inactive | HEK counter1 0.0196 | KCC2 retest ouab inactive | HEK counter2 0.0135
Cc1onc(-c2ccccc2Cl)c1C(=O)NC(=S)Nc1ccc(C(C)(C)C)cc1	KCC2 mod 6.89 (no result: PKD1 inh) | KCC2 sec1 inactive | KCC2 bumet counter 0.0118 | KCC2 sec2 inactive | HEK counter1 0.0131 | KCC2 retest ouab inactive | HEK counter2 0.013
CCS(=O)(=O)c1ccc(N=Nc2ccc(O)c3ncccc23)c(OC)c1	none
O=C(CCCSc1nnc(SCCCC(=O)c2ccc(F)cc2)s1)c1ccc(F)cc1	none (no result: ROMK mod, KCC2 mod)
O=C(NCc1csc(-c2ccccc2)n1)c1cc(F)cc2c1OCOC2	KCC2 mod -3.78 (no result: ROMK mod, PKD1 inh, Rad51 HR inh) | KCC2 sec1 inconclusive | KCC2 bumet counter inactive | KCC2 sec2 inactive | HEK counter1 inactive | KCC2 retest ouab 0.0152 | HEK counter2 inactive
CC(=O)Nc1ccc(/C=N/NC(=O)CNC(=O)c2ccccc2)cc1	none
CCCCC(c1nnnn1Cc1ccco1)N1CCN(c2nc3ccccc3s2)CC1 (stereo not given)	KCC2 mod -6.9 | KCC2 sec1 inactive | KCC2 bumet counter inactive | KCC2 sec2 inconclusive | HEK counter1 inactive | KCC2 retest ouab 0.015 | HEK counter2 inactive
COc1ccc(Br)cc1/C=C\C(=O)NCc1cccnc1	none (no result: ROMK mod)
O=C(CN1C(=O)NC2(CCCCCC2)C1=O)N1CCC(Cc2ccccc2)CC1	KCC2 mod -4.9 | KCC2 sec1 inactive | KCC2 bumet counter 0.025 | KCC2 sec2 inconclusive | HEK counter1 0.012 | KCC2 retest ouab 0.017 | HEK counter2 inactive
O=C(NCc1ccccc1)c1noc2c1CCCC2	none (no result: ROMK mod)
Cc1ccc(-n2c(SCC(=O)NCc3ccco3)nc3c(sc4ccccc43)c2=O)cc1	none (no result: ROMK mod)
Cn1c(CNc2nc3ccccc3n2C)nc2ccccc21	none (no result: ROMK mod)
OCC1(CC2CCCCO2)CCN(Cc2cccc(O)c2)CC1 (stereo not given)	none
CC(=O)N1C(=O)N(C(C)=O)C2C1N(C)C(=O)N2C(C)=O (stereo not given)	none (no result: ROMK mod)
O=C(CSc1nc(-c2ccccc2)nc2ccc(F)cc12)Nc1cccc(C(=O)O)c1	KCC2 mod 59 (no result: ROMK mod, PKD1 inh) | KCC2 sec1 inactive | KCC2 bumet counter 0.038 | KCC2 sec2 inconclusive | HEK counter1 0.048 | KCC2 retest ouab 0.044 | HEK counter2 0.029
CC(=O)Nc1ccc2c(c1)CN(c1cc(C)ccc1C)CO2	none (no result: ROMK mod)
COc1ccc(/C=C/C(=O)NC(=S)NNC(=O)c2cc(OC)c(OC)c(OC)c2)cc1	KCC2 mod 4.5 (no result: PKD1 inh) | KCC2 sec1 inactive | KCC2 bumet counter inconclusive | KCC2 sec2 inactive | HEK counter1 inactive | KCC2 retest ouab inactive | HEK counter2 inactive
O=C(CN(Cc1cccs1)C(=O)CNS(=O)(=O)c1ccccc1)NC1CCCC1	none
CCOc1ccccc1N1CCN(CC(O)COc2ccc3c(C)cc(=O)oc3c2)CC1 (stereo not given)	KCC2 mod 6.3 | KCC2 sec1 inactive | KCC2 bumet counter inactive | KCC2 sec2 inactive | HEK counter1 inactive | KCC2 retest ouab inactive | HEK counter2 inactive
CC(=O)C(Sc1ncnc2sc3c(c12)CCCC3)C(C)=O	KCC2 mod 6.4 | KCC2 sec1 0.015 | KCC2 bumet counter 0.1 | KCC2 sec2 inactive | HEK counter1 0.018 | KCC2 retest ouab inconclusive | HEK counter2 0.013
C=C(C)Cn1c(=S)[nH]c2ccccc2c1=O	KCC2 mod 25 | KCC2 sec1 0.014 | KCC2 bumet counter 0.074 | KCC2 sec2 inactive | HEK counter1 0.024 | KCC2 retest ouab 0.049 | HEK counter2 0.014
CCOC(=O)N1CCN(c2nc3ccccc3nc2C(C#N)S(=O)(=O)c2ccc(C)cc2)CC1 (stereo not given)	none (no result: KCC2 mod, Rad51 HR inh) | KCC2 sec1 inactive | KCC2 bumet counter inactive | KCC2 sec2 0.027 | HEK counter1 inconclusive | KCC2 retest ouab inconclusive | HEK counter2 inconclusive
O=C1NC(=S)N/C1=C\c1ccc(Oc2ccc(C(F)(F)F)cc2[N+](=O)[O-])c(Cl)c1	none (no result: ROMK mod, PKD1 inh)
CCOC(=O)Cn1cc(C#N)c2ccccc21	none
CCCCn1c(-c2nn(C)cc2Cl)n[nH]c1=S	none (no result: ROMK mod)
C/C(=N\NC(=O)c1cccc([N+](=O)[O-])c1)c1cccs1	KCC2 mod 3.8 (no result: PKD1 inh) | KCC2 sec1 inactive | KCC2 bumet counter 0.023 | KCC2 sec2 inactive | HEK counter1 0.017 | KCC2 retest ouab inconclusive | HEK counter2 inconclusive
O=C(CN1CCN(S(=O)(=O)c2ccccc2)CC1)Nc1ccc2c(c1)CCC2	KCC2 mod 6.2 | KCC2 sec1 inactive | KCC2 bumet counter inactive | KCC2 sec2 inconclusive | HEK counter1 inactive | KCC2 retest ouab inactive | HEK counter2 inactive
